Assay results: ChEMBL document CHEMBL2434947, “Probing structural requirements of positive allosteric modulators of the M4 muscarinic receptor” (J Med Chem, 2013)
Active and inactive are the calls of the source. The calls are words filed in the database; no cut-off is given here.

How the values were obtained:
[1] = target: T1, Muscarinic acetylcholine receptor M4 (Homo sapiens) (UniProt P08173); test: Positive allosteric modulation of human muscarinic M4 receptor expressed in CHO Flp-In cells assessed as stimulation of acetylcholine-induced ERK1/2 phosphorylation incubated under green light condition by fluorescence assay relative to control; format: cell-based
T1 sequence (whole entry): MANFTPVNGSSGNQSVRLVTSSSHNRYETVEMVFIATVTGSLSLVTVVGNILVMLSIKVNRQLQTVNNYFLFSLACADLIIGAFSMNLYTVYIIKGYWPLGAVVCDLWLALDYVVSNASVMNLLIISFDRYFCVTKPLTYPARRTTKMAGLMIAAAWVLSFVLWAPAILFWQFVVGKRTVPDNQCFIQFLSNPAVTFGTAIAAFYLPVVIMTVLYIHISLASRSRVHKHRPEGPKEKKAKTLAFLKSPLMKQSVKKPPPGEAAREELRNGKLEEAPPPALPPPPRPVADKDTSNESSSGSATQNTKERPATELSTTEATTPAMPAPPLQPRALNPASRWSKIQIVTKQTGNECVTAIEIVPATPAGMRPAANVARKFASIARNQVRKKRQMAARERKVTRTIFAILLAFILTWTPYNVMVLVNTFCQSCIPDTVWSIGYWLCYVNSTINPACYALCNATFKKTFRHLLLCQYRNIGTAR
Procedure, shortened: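 ERK1/2 phosphorylation in intact FlpIn-CHO cells stably expressing human M4 mAChR. Modulator was titrated at a fixed EC20 concentration of ACh to give empirical EC50 and Emax (EM′). The incubation time was taken from prior time-course assays of peak phosphorylation. Mean ± SEM from at least three experiments performed in duplicate.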

[2] = target: T1, Muscarinic acetylcholine receptor M4 (Homo sapiens); test: Positive allosteric modulation of human muscarinic M4 receptor expressed in CHO Flp-In cells assessed as stimulation of acetylcholine-induced ERK1/2 phosphorylation incubated under green light condition by fluorescence assay
[3] = target: T1, Muscarinic acetylcholine receptor M4 (Homo sapiens); test: Binding affinity to human muscarinic M4 receptor expressed in CHO Flp-In cells; format: cell-based
Procedure, shortened: (§1)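 Intact FlpIn-CHO cells stably expressing human M4 mAChR; ERK1/2 phosphorylation read-out. A time course first set the incubation time of peak phosphorylation, and concentration-response curves were run at that time. Modulator was titrated against ACh. pKB (allosteric site affinity), τB and composite cooperativity αβ came from an operational model of allosterism. Mean ± SEM from at least three experiments in duplicate.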

[4] = target: T2, Muscarinic acetylcholine receptor M4 (Homo sapiens, UniProt P08173); test: Positive allosteric modulation of human muscarinic M4 receptor expressed in CHO Flp-In cells assessed as stimulation of acetylcholine-induced ERK1/2 phosphorylation incubated under green light condition by fluorescence assay; format: cell-based; procedure, shortened: as §1
T2 sequence (P08173 whole entry): T1 sequence (whole entry)

[5] = target: T1, Muscarinic acetylcholine receptor M4 (Homo sapiens); test: Displacement of [3H]NMS from human muscarinic M4 receptor expressed in CHO Flp-In cells after 4 hrs by scintillation counting analysis; format: cell-based

Activity [1]	Emax [1]	Kb [3]	pKb [3]	EC50 ([4]; read-out: EC50)	Compound	also measured
	92%	11400 nM	4.95	560 nM	COc1cccc(CNC(=O)c2sc3nc(C)cc(C)c3c2N)c1	
	inactive				COc1ccccc1CNC(=O)c1sc2nc(C)cc(C)c2c1N.Cl	Activity [2]: inactive; KB [3]: inactive; EC50 [4]: Not Active
inactive					Cc1cc(C)c(C#N)c(SCC(=O)NCc2cc(F)ccc2F)n1	
	56%	1820 nM	5.74	350 nM	COc1ccc(CNC(=O)c2sc3nc(C)cc(C)c3c2N)c(F)c1	
	85%	1290 nM	5.89	140 nM	Cc1cc(C)c2c(N)c(C(=O)NCc3cc(F)cc(F)c3F)sc2n1	
inactive					COc1ccccc1CNC(=O)CSc1nc(C)cc(C)c1C#N	
inactive					COc1ccc(CNC(=O)CSc2nc(C)cc(C)c2C#N)cc1	
inactive					COc1cccc(CNC(=O)CSc2nc(C)cc(C)c2C#N)c1	
	inactive				COc1cc(F)c(CNC(=O)c2sc3nc(C)cc(C)c3c2N)cc1F.Cl	Activity [2]: inactive; KB [3]: inactive; EC50 [4]: Not Active
	98%	2520 nM	5.6	220 nM	Cc1cc(C)c2c(N)c(C(=O)NCc3ccc(F)cc3)sc2n1	Activity [5]: inactive
	95%	2580 nM	5.59	100 nM	COc1ccc(CNC(=O)c2sc3nc(C)cc(C)c3c2N)cc1F	Activity [5]: inactive
	85%	1690 nM	5.77	130 nM	Cc1cc(C)c2c(N)c(C(=O)NCc3cc(F)ccc3F)sc2n1	

The next lines start with the compound.

Compound	Activity [1]	Emax [1]	Kb [3]	pKb [3]	EC50 ([4]; read-out: EC50)	also measured
Cc1cc(C)c(C#N)c(SCC(=O)NCc2ccccc2F)n1	inactive					
COc1cc(CNC(=O)c2sc3nc(C)cc(C)c3c2N)cc(OC)c1OC.Cl		inactive				Activity [2]: inactive; KB [3]: inactive; EC50 [4]: Not Active
COc1ccc(CNC(=O)CSc2nc(C)cc(C)c2C#N)c(F)c1F	inactive					
COc1ccc(CNC(=O)c2sc3nc(C)cc(C)c3c2N)cc1OC.Cl		inactive				Activity [2]: inactive; KB [3]: inactive; EC50 [4]: Not Active
Cc1cc(C)c2c(N)c(C(=O)NCc3cccc(F)c3F)sc2n1		91%	1720 nM	5.76	110 nM	Activity [5]: inactive
COc1ccc(CNC(=O)c2sc3nc(C)cc(C)c3c2N)cc1		85%				Activity [5]: inactive
Cc1cc(C)c2c(N)c(C(=O)NCc3ccccc3F)sc2n1		92%	1170 nM	5.93	130 nM	
Cc1cc(C)c2c(N)c(C(=O)NCc3cccc(F)c3)sc2n1		98%	6240 nM	5.21	310 nM	Activity [5]: inactive
COc1cc(CNC(=O)c2sc3nc(C)cc(C)c3c2N)cc(OC)c1.Cl		inactive				Activity [2]: inactive; KB [3]: inactive; EC50 [4]: Not Active
Cc1cc(C)c(C#N)c(SCC(=O)NCc2cc(F)c(F)cc2F)n1	inactive					
COc1ccc(CNC(=O)c2sc3nc(C)cc(C)c3c2N)c(F)c1F		89%	1880 nM	5.73	240 nM	Activity [5]: inactive
Cc1cc(C)c2c(N)c(C(=O)NCc3cc(F)c(F)cc3F)sc2n1		83%	2320 nM	5.63	580 nM	
Cc1cc(C)c(C#N)c(SCC(=O)NCc2cccc(F)c2)n1	inactive					
COc1cc(CNC(=O)CSc2nc(C)cc(C)c2C#N)cc(OC)c1	inactive					
